This series is described as follows: Toxicity liver stage against HepG2, at 10uM. Also on record: test concentration 10 uM, cell line HepG2-A16-CD81EGFP. The note with it: human, HepG2-A16-CD81EGFP cells; read-out: INHIBITION
Format: cell-based. The procedure, abridged:
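Uninfected HepG2-A16-CD81EGFP cells, 3 × 10^3 per well, 1536-well, plated on prespotted compound at 10 μM final, parasite-free screening media added to match infected plates; puromycin 10 μM positive, DMSO 0.5% negative; run in parallel with 48 h PbLuc assay at 37 °C, 5% CO2; viability by CellTiter-Glo luminescence, normalized to controls.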
With `NS(=O)(=O)c1cccnc1Nc1c(Cl)cccc1Cl`, the cytotoxicity at 10 µM is -11.8%. For `COCCOc1ccc(-c2noc([C@@H]3CCCN3)n2)cn1` the value was -4.34%; for `CN(C)c1ccc(-c2noc([C@@H]3CCCN3)n2)cn1`, 1.73%.

In the case of `Cc1ccccc1CN1C[C@@H]2OCC(=O)N(CC(N)=O)[C@@H]2C1`, the cytotoxicity at 10 µM was -4.87%. For `Cc1ccc(N2C(=O)N[C@@H]3CCN(C(=O)C4CCCC4)[C@@H]3C2=O)cc1` the value was 0.199%. For `Cc1nc(NC(=O)c2c3c(nn2C2CCS(=O)(=O)C2)CCC3)sc1C` (stereo unspecified) the value was -4.57%; for `O=C(Nc1c(F)cccc1F)N1CC(c2nc(C3CC3)no2)C1`, -1.65%. In the case of `c1coc(CN2CCC3(CC2)CC(N2CCCC2)CO3)c1` (stereo unspecified), the cytotoxicity at 10 µM was -11.9%. For `O=S(=O)(c1cccc(Cl)c1)N1C[C@@H]2CCN[C@@H]2C1` the value was -0.331%; for `CN(C)C(=O)N1CCN(c2ccc3ccc(C(=O)NC4CC4)cn23)CC1`, 6.53%; for `CN(C)C(=O)N1CC[C@@H](O)[C@@H]1Cc1ccccc1`, 3.14%. For `O=C(Nc1ccccc1)C1CN(C(=O)c2cccs2)CC12CCOCC2` (stereo unspecified) the value was -2.13%.

Regarding `COCCNc1nc(NCCc2ccccc2)nc2nccnc12`, the cytotoxicity at 10 µM is 9.97%.

As for `Cn1cccc1C(=O)N1CCc2ncc(Cn3cccn3)n2CC1`, the cytotoxicity at 10 µM was -5.2%.

As to `Cc1nn(C)c(C)c1NC(=O)CCn1ncc2ccc(Cl)cc21`, the cytotoxicity at 10 µM came to 7.38%. For `CC(C)NC(=O)c1n[nH]c(-n2cnnc2)n1` the value was 1.08%; for `O=C(c1ccncc1F)N1CCOC(c2cccc(O)c2)C1` (stereo unspecified), -4.97%. For `COCCS(=O)(=O)NC(C)c1cccc(-n2cccn2)c1` (stereo unspecified) the value was 3.36%; for `CCC(NC(=O)c1ccc(OC)nn1)c1nc(C(F)(F)F)cs1` (stereo unspecified), -3.41%; for `COCC(O)CNc1cncc(Br)c1` (stereo unspecified), -2.52%. With `O=C(c1ccc[nH]1)N1CCN(C(c2ccccc2)C(F)(F)F)CC1` (stereo unspecified), the cytotoxicity at 10 µM is 8.3%. For `COc1ccc(C(=O)NC2COc3ccccc3C2)cc1OCC(=O)O` (stereo unspecified) the value was -2.18%; for `CC(C(=O)N1CCCCC1)N1CCN(c2ncc(Cl)cn2)CC1` (stereo unspecified), -4.79%. As for `O=C(NCc1ccc(Br)cc1)C1(O)CCSCC1`, the cytotoxicity at 10 µM was -3.59%. For `O=C(c1ccc(SC(F)(F)F)cc1)N1CCOCC1c1ncon1` (stereo unspecified) the value was -0.449%. For `CCOC(=O)C1CCN(C(=O)CN2CCCC2c2cc(C)no2)CC1` (stereo unspecified) the value was 8.32%; for `CC(=O)CC(C)(C)NC(=O)CCN(C)Cc1ccc(Cl)s1`, 7.35%. For `Cc1noc(CN2CCN(CCO)CC2)n1` the value was 2.17%. With `O=C1CN(c2ccc(CNC(=O)c3cccnc3O)cc2F)CCN1`, the cytotoxicity at 10 µM worked out at 5.04%. For `CCc1nn(C)c(CC)c1CNC(=O)Nc1cccc([S+](C)[O-])c1` (stereo unspecified) the value was -1.01%; for `Cc1ccc(NC(=O)CNc2ccn(CC(N)=O)n2)c(Cl)c1`, 4.44%; for `Cc1cc(NC(=O)N(C)C2CCN(c3ccccc3F)C2=O)n(C)n1` (stereo unspecified), -7.52%.

Regarding `CSCCC(NC(N)=O)C(=O)NCc1c(C)nn(-c2ccccc2)c1C` (stereo unspecified), the cytotoxicity at 10 µM amounted to 8.15%.

Turning to `O=C(NCC1CCCCO1)c1ccc(-c2ccco2)[nH]c1=O` (stereo unspecified), the cytotoxicity at 10 µM is -3.06%. For `CN(CC(F)(F)F)C(=O)CNC(=O)Cc1cccc(O)c1` the value was 5.37%. For `Cc1cccn2c(=O)cc(CN3CCCCC3Cn3cncn3)nc12` (stereo unspecified) the value was 10.7%; for `COCCCN1CC2(CCN(C(=O)c3ccc(=O)n(C)c3)CC2)CC1=O`, -9.69%; for `CN(Cc1cc(-c2ccccc2)no1)C(=O)CNS(C)(=O)=O`, 0.0288%. For `Cc1nn(C)c(C)c1CCC(=O)N1CCN(CCn2cncn2)CC1` the value was 2.33%; for `Cc1cc(-c2cnn(C)c2)ccc1OCC(N)=O`, 2.74%; for `OC1(CNCCc2csc(-c3ccncc3)n2)CCCNC1` (stereo unspecified), -13.2%.

On to `Cc1nc2c(c(N3CCC(O)(CN4CCCC4)CC3)n1)CCNCC2`, for which the cytotoxicity at 10 µM was -3.39%. For `CCC(C)N(Cc1cnc(OC)nc1)Cc1ccsc1` (stereo unspecified) the value was 1.71%; for `O=C(COc1ccccc1N1CCCC1)N1CCN[C@H]2CS(=O)(=O)C[C@H]21`, -0.687%. For `Cc1cccc(C)c1NC(=O)NCC1CCCN(C2CCOCC2)C1` (stereo unspecified) the value was -5.95%; for `CCOC(=O)N1CCC(NC(C)Cc2cc(C)n[nH]2)CC1` (stereo unspecified), -2.65%; for `COc1ccc(NC(=O)c2cc3c([nH]c2=O)CCCC3=O)c(OC)c1`, -0.0455%. For `CC(C)C(=O)NCC(=O)N(C)C1CCCN(C2Cc3ccccc3C2)C1` (stereo unspecified) the value was -7.79%. With `CCOc1ccc(-c2ccnc(CC)n2)cc1C(=O)O`, the cytotoxicity at 10 µM was -11.1%. For `CC(=O)N1CCN(Cc2coc(-c3cccc(F)c3)n2)CC1` the value was -3.78%. For `Cc1cc(CN(C)C2CCCN(Cc3noc(C)n3)C2)no1` (stereo unspecified) the value was 1.46%. For `Cc1cnn(CC2CCCN2C(=O)c2ccc(OCC3CC3)nc2)c1` (stereo unspecified) the value was -9.86%; for `Fc1cccc(-c2nc(CN3CCCC3Cn3cccn3)co2)c1` (stereo unspecified), -11%; for `COc1cccc(CNc2cc(N3CCCC3CO)ncn2)n1` (stereo unspecified), -12.5%. For `COc1nc(C)ccc1CNc1cc(N2CCCC2CO)ncn1` (stereo unspecified), the cytotoxicity at 10 µM was -8.02%.

Regarding `CCc1[nH]ncc1C(=O)N1CCCC(n2nc(C)cc2C)C1` (stereo unspecified), the cytotoxicity at 10 µM is -15.6%. For `NS(=O)(=O)c1cccc(CNc2nccc(C(F)(F)F)n2)c1` the value was -11.1%; for `COc1ccccc1C1(C(=O)N2CCCC(c3cc(C)[nH]n3)C2)CC1` (stereo unspecified), -16.7%. For `CS(=O)(=O)NCC1CCCN(C(=O)c2ccco2)C1` (stereo unspecified) the value was -19.3%; for `COc1cccc(CN2CCCC2c2c(C)nn(C)c2C)c1` (stereo unspecified), -2.35%; for `Cc1nnc(C2Cc3ccccc3CN2Cc2ncc(C(C)(C)C)o2)o1` (stereo unspecified), 10%.

Take `COc1ccccc1CC1CCCN(CC(=O)N2CCOCC2)C1` (stereo unspecified): the cytotoxicity at 10 µM was 7.87%. For `CC1CCN(CCCNS(=O)(=O)c2cccc(F)c2)CC1` the value was -12.3%. As to `Cc1cccc(CN2CC[C@H]3[C@@H]2CC(=O)N3CC2CC2)n1`, the cytotoxicity at 10 µM is -4.25%. On to `Cn1cccc1C(=O)N1CCCC2(CCN(CCN3CCCC3)C2=O)C1` (stereo unspecified), for which the cytotoxicity at 10 µM was -10.8%.

On to `Cc1ccc(CN2Cc3nnn(C)c3C(COCC3CC3)C2)o1` (stereo unspecified), for which the cytotoxicity at 10 µM is -4.7%. For `CS(=O)(=O)c1cccc(C(N)c2ccc(F)c(F)c2)c1` (stereo unspecified) the value was 6.62%; for `CCn1ncc2c1C(COCC1CC1)CN(c1ccncn1)C2` (stereo unspecified), 2.74%; for `O=C1C[C@@H]2[C@H](CCN2Cc2ccccn2)N1Cc1ccncc1`, 4.53%. For `O=C(c1cc(C2CCCCC2)no1)N1C[C@H]2CC(O)C[C@H]2C1` (stereo partly specified) the value was -3.89%; for `O=c1[nH]c2cn(-c3cccc(Cl)c3)c(=O)n2[nH]1`, 1.35%.

Values taken from ChEMBL document CHEMBL4513216, “Probing the Open Global Health Chemical Diversity Library for Multistage-Active Starting Points for Next-Generation Antimalarials” (ACS Infect Dis, 2020).
